Laboratory results taken from ChEMBL document CHEMBL3351634, “Novel sulfonamides bearing pyrrole and pyrrolopyrimidine moieties as carbonic anhydrase inhibitors: Synthesis, cytotoxic activity and molecular modeling” (Eur J Med Chem, 2014).

Experiments:
MCF7 [1] = assay: Cytotoxicity against human MCF7 cells after 48 hrs by sulforhodamine-B assay; details: MCF7, 48 h
MCF7 [2] = assay: Cytotoxicity against human MCF7 cells assessed as cell survival at 10 uM after 48 hrs by sulforhodamine-B assay; format: functional; details: MCF7, 48 h, read-out: Survival
In short: (§1)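 Cells plated at 10⁴ per well and left 24 h to attach, then exposed for 48 h at 37 °C under 5% CO₂, with triplicate wells per concentration. Cells were fixed, washed and stained 30 min with 0.4% (wt/vol) SRB in 1% acetic acid. Unbound dye was removed with four 1% acetic acid washes and bound stain recovered in Tris-EDTA. Colour was read on an ELISA reader and expressed as surviving fraction.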

Carbonic anhydrase 9 = Carbonic anhydrase 9 (Homo sapiens, UniProt Q16790); assay: Inhibition of human recombinant carbonic anhydrase 9 preincubated for 15 mins by stopped-flow CO2 hydrase assay
MCF7 [3] = assay: Cytotoxicity against human MCF7 cells assessed as cell survival at 25 uM after 48 hrs by sulforhodamine-B assay; format: functional; details: MCF7, 48 h, read-out: Survival; in short: as §1
MCF7 [4] = assay: Cytotoxicity against human MCF7 cells assessed as cell survival at 50 uM after 48 hrs by sulforhodamine-B assay; format: functional; details: MCF7, 48 h, read-out: Survival; in short: as §1
MCF7 [5] = assay: Cytotoxicity against human MCF7 cells assessed as cell survival at 100 uM after 48 hrs by sulforhodamine-B assay; format: functional; details: MCF7, 48 h, read-out: Survival; in short: as §1
Carbonic anhydrase 1 = Carbonic anhydrase 1 (Homo sapiens, UniProt P00915); assay: Inhibition of human recombinant carbonic anhydrase 1 preincubated for 15 mins by stopped-flow CO2 hydrase assay
Carbonic anhydrase 2 = Carbonic anhydrase 2 (Homo sapiens, UniProt P00918); assay: Inhibition of human recombinant carbonic anhydrase 2 preincubated for 15 mins by stopped-flow CO2 hydrase assay

Carbonic anhydrase 1, sequence (P00915 whole entry): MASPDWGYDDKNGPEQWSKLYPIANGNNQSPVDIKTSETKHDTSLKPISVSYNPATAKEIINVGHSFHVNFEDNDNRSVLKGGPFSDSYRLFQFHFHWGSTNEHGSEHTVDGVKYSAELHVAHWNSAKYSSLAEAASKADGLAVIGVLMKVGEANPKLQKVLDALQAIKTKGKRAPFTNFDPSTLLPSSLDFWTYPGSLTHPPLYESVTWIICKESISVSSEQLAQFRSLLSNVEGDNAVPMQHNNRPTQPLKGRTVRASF

SMILES	IC50 (MCF7 [1])	viability at 10 µM (MCF7 [2])	Ki (Carbonic anhydrase 9)	viability at 25 µM (MCF7 [3])	viability at 50 µM (MCF7 [4])	viability at 100 µM (MCF7 [5])	Ki (Carbonic anhydrase 1)	Ki (Carbonic anhydrase 2)
N#Cc1c(-c2ccc(Br)cc2)cn(-c2ccc(S(N)(=O)=O)cc2)c1N	7.56 µM							
N#Cc1c(-c2ccc(Br)cc2)cn(-c2ccc(S(N)(=O)=O)cc2)c1NC(=S)Nc1ccccc1	7.29 µM	30.8%	0.0624 µM	23.5%	22.7%	21.7%		
COc1ccc(NC(=S)Nc2c(C#N)c(-c3ccc(Br)cc3)cn2-c2ccc(S(N)(=O)=O)cc2)cc1	7.01 µM	26.2%		26.3%	24.9%	21.7%		
N#Cc1c(-c2ccc(Br)cc2)cn(-c2ccc(S(N)(=O)=O)cc2)c1NC(=S)Nc1ccc(Cl)cc1	8.12 µM	28.8%	0.0903 µM	25.7%	26%	29%		
N#Cc1c(-c2ccc(Br)cc2)cn(-c2ccc(S(N)(=O)=O)cc2)c1NC(=S)Nc1ccc([N+](=O)[O-])cc1	8.11 µM	28%	0.0866 µM	27.6%	25.5%	26%		
N#Cc1c(-c2ccc(Br)cc2)cn(-c2ccc(S(N)(=O)=O)cc2)c1NC(=S)Nc1ccc(Br)cc1	8.15 µM	29.8%		28%	27.7%	29%		
N#Cc1c(-c2ccc(Br)cc2)cn(-c2ccc(S(N)(=O)=O)cc2)c1NC(=S)Nc1ccc(I)cc1	8.15 µM	31.2%	0.46 µM	29%	28.1%	28.8%		
N#Cc1c(-c2ccc(Br)cc2)cn(-c2ccc(S(N)(=O)=O)cc2)c1NC(=S)Nc1ccc(S(N)(=O)=O)cc1	8.13 µM	31.1%	0.0512 µM	29.1%	25.5%	27.6%		
Cc1ccc(-n2c(=S)[nH]c3c(c(-c4ccc(Br)cc4)cn3-c3ccc(S(N)(=O)=O)cc3)c2=N)cc1	6.46 µM	25%		24.2%	22.9%	24.5%		
N#Cc1c(-c2ccc(Br)cc2)cn(-c2ccc(S(N)(=O)=O)cc2)c1NS(=O)(=O)c1ccccc1	7.01 µM	27.2%	0.849 µM	29%	20.2%	23.2%		
Cc1ccc(S(=O)(=O)Nc2c(C#N)c(-c3ccc(Br)cc3)cn2-c2ccc(S(N)(=O)=O)cc2)cc1	7.56 µM	32.4%	0.171 µM	27.1%	22.2%	21.4%		
Nc1nc(=O)[nH]c2c1c(-c1ccc(Br)cc1)cn2-c1ccc(S(N)(=O)=O)cc1	6.74 µM	27%	0.0244 µM	27.6%	20.3%	23.8%		
Nc1nc(=S)[nH]c2c1c(-c1ccc(Br)cc1)cn2-c1ccc(S(N)(=O)=O)cc1	6.46 µM	23.1%	0.0429 µM	25.5%	19.9%	25%		
NS(=O)(=O)c1ccc(-n2cc(-c3ccc(Br)cc3)c3c(=S)[nH]c(=S)[nH]c32)cc1	7.56 µM	33.7%	0.0071 µM	29.4%	21.9%	22.5%		
C/C(S)=N/c1c(C#N)c(-c2ccc(Br)cc2)cn1-c1ccc(S(N)(=O)=O)cc1	8.11 µM	33%	0.006 µM	31.2%	30%	29.9%		
Cc1nc(S)c2c(-c3ccc(Br)cc3)cn(-c3ccc(S(N)(=O)=O)cc3)c2n1	6.74 µM	23.6%	0.0054 µM	21.8%	19.8%	23.1%		
CC(=O)CC(=O)Nc1c(C#N)c(-c2ccc(Br)cc2)cn1-c1ccc(S(N)(=O)=O)cc1	8.11 µM	29%	0.0055 µM	28.2%	28%	29.1%		
N#Cc1c(-c2ccc(Br)cc2)cn(-c2ccc(S(N)(=O)=O)cc2)c1NC(=O)c1ccc(Br)cc1	7.56 µM	35.8%		32.7%	24.9%	25.4%		
NS(=O)(=O)c1ccc(-n2cc(-c3ccc(Br)cc3)c3c(=O)n(C(=O)c4ccccc4)c(-c4ccccc4)nc32)cc1	8.11 µM	36.6%	0.0065 µM	31.8%	28.4%	26.8%	> 10 µM	
NS(=O)(=O)c1ccc(-n2cc(-c3ccc(Br)cc3)c3c(=O)n(C(=O)c4ccc(Cl)cc4)c(-c4ccc(Cl)cc4)nc32)cc1	13.1 µM	54.9%	0.488 µM	29.3%	20.1%	29.5%	> 10 µM	> 10 µM
